Data reported in ChEMBL document CHEMBL4014338, “Discovery of Small Molecules as Multi-Toll-like Receptor Agonists with Proinflammatory and Anticancer Activities” (J Med Chem, 2017).

What was measured:
[1] = biological target: T1, Toll-like receptor 3/8/9 (Homo sapiens) (UniProt O15455+Q9NR96+Q9NR97); test: Agonist activity at TLR3/TLR8/TLR9 in human THP1 cells assessed as increase in IL-8 mRNA level after 12 hrs by qRT-PCR method; type: cell-based
Method in brief: (§1)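 THP-1 cells (1.5 × 10^6/well) differentiated with PMA (20 nM) for 2 days, then 24 h in fresh RPMI 1640; nonadherent cells removed. Treated with indicated compound concentrations for 12 h, washed with PBS, and mRNA measured by qRT-PCR. Expressed as fold change versus untreated control, poly I:C (5 μg/mL) as reference. Mean ± SD of three independent experiments.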

HeLa [2] = test: Cell cycle arrest in human HeLa cells assessed as accumulation at S phase at 30 uM after 24 hrs by propidium iodide staining based flow cytometry (reference value: 31%); type: functional
Toll-like receptor 8 = biological target: T2, Toll-like receptor 8 (Homo sapiens, UniProt Q9NR97); test: Agonist activity at human TLR8 expressed in HEK293 cells assessed as induction of NF-kB activation-mediated SEAP production after 24 hrs by HTS assay; type: cell-based
T2 sequence (Q9NR97 whole entry): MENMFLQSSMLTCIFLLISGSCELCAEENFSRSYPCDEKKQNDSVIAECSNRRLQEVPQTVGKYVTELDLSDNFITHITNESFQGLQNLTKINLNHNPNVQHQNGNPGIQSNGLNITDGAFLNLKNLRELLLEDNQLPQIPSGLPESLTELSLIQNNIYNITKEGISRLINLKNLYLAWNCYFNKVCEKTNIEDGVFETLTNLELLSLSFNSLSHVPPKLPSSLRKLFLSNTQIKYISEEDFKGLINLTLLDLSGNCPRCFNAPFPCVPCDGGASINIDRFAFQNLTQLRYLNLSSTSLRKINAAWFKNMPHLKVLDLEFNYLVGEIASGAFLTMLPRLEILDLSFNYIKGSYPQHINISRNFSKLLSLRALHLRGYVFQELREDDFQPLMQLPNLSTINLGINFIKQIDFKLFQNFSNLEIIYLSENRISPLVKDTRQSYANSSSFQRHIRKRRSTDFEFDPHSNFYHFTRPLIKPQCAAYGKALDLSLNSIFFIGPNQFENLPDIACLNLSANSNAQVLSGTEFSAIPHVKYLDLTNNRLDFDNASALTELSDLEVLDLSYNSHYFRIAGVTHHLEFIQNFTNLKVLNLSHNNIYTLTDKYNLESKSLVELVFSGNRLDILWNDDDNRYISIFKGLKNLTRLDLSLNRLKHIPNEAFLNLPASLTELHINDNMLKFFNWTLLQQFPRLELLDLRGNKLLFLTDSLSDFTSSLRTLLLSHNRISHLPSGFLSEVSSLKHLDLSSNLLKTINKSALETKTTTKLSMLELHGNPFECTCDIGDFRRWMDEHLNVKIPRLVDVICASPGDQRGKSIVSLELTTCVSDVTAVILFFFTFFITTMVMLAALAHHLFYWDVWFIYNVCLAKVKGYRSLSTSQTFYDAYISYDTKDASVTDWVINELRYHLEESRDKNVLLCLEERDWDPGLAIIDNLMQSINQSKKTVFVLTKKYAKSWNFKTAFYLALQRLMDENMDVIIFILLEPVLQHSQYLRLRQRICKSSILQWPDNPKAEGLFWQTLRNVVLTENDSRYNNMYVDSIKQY
Method in brief: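 HEK293 cells stably expressing human TLR8 or TLR9 plus an NF-κB-inducible SEAP reporter, seeded at 5 × 10^4 cells/well for 24 h, then treated for 24 h. Supernatant incubated with QUANTI-Blue at 37 °C for 1 h and OD read at 620 nm. Positive controls were R848 (TLR8) and ODN2006 (TLR9). EC50 reported as mean ± SD.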

HeLa [3] = test: Cell cycle arrest in human HeLa cells assessed as accumulation at S phase at 40 uM after 24 hrs by propidium iodide staining based flow cytometry (reference value: 31%); type: functional
Toll-like receptor 5 = Toll-like receptor 5 (Homo sapiens, UniProt O60602); test: Agonist activity at human TLR5 expressed in HEK293 cells assessed as induction of NF-kB activation-mediated SEAP production after 24 hrs by HTS assay; type: cell-based
Method in brief: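 Stable HEK293 lines expressing a single hTLR plus a SEAP reporter, grown in DMEM/10% FBS with selective antibiotics. Seeded at 5 × 10^4 cells/well for 24 h at 37 °C, then treated 24 h. Supernatant mixed with QUANTI-Blue, 1 h at 37 °C, OD 620 nm. Cognate agonists: Pam3CSK4 (TLR2), poly I:C (TLR3), LPS (TLR4), FLA-BS (TLR5), R848 (TLR7). EC50 as mean ± SD.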

HeLa [4] = test: Cell cycle arrest in human HeLa cells assessed as accumulation at G2/M phase at 30 uM after 24 hrs by propidium iodide staining based flow cytometry (reference value: 17%); type: functional
HeLa [5] = test: Antiproliferative activity against human HeLa cells after 72 hrs by WST1 assay; type: functional, cell-based
Method in brief: (§2)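 Cells seeded at 5 × 10^3/well and left 24 h, then given a concentration series for 24, 48 or 72 h. WST-1 reagent added and incubated at 37 °C for 30 min–2 h until color change; absorbance 450 nm. Growth inhibition = (1 − [sample − background]/[control − background]) × 100. IC50 mean ± SD, three cell preparations.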

[6] = biological target: T1, Toll-like receptor 3/8/9 (Homo sapiens); test: Agonist activity at TLR3/TLR8/TLR9 in human THP1 cells assessed as increase in IL-6 mRNA level after 12 hrs by qRT-PCR method; type: cell-based; method in brief: as §1
HeLa [7] = test: Cell cycle arrest in human HeLa cells assessed as accumulation at S phase at 10 uM after 24 hrs by propidium iodide staining based flow cytometry (reference value: 31%); type: functional
HMEC = test: Antiproliferative activity against HMEC after 48 hrs by WST1 assay; type: cell-based; details: Homo sapiens; method in brief: as §2
HeLa [8] = test: Cell cycle arrest in human HeLa cells assessed as accumulation at S phase after 24 hrs by propidium iodide staining based flow cytometry; type: functional
HeLa [9] = test: Antiproliferative activity against human HeLa cells after 48 hrs by WST1 assay; type: functional, cell-based; method in brief: as §2

T1 sequence (O15455 whole entry, looked up, one chain of several): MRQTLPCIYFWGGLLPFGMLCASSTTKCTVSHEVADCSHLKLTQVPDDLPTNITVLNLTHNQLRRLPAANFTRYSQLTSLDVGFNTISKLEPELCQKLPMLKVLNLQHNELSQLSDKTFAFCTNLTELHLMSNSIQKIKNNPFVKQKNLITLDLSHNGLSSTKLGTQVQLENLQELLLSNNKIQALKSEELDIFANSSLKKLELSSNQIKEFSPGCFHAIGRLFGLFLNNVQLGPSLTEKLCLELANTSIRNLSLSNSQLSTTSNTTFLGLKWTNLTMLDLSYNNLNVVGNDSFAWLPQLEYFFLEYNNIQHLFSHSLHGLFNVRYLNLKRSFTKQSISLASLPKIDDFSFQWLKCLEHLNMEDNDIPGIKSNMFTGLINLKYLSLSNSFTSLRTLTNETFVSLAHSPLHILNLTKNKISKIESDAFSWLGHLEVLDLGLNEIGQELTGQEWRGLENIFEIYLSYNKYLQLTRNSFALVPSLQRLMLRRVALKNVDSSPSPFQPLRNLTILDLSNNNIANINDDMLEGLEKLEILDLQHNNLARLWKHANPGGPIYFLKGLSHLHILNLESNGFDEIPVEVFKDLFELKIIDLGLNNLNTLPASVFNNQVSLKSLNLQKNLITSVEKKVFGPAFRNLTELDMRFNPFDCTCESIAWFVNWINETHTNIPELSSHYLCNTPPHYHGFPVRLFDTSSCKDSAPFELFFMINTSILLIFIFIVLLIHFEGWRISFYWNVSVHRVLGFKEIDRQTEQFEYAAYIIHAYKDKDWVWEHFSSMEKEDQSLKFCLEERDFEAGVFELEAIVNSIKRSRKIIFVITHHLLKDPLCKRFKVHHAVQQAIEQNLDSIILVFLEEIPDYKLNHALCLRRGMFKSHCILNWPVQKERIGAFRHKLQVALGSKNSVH
T1 sequence (Q9NR96 whole entry, looked up, one chain of several): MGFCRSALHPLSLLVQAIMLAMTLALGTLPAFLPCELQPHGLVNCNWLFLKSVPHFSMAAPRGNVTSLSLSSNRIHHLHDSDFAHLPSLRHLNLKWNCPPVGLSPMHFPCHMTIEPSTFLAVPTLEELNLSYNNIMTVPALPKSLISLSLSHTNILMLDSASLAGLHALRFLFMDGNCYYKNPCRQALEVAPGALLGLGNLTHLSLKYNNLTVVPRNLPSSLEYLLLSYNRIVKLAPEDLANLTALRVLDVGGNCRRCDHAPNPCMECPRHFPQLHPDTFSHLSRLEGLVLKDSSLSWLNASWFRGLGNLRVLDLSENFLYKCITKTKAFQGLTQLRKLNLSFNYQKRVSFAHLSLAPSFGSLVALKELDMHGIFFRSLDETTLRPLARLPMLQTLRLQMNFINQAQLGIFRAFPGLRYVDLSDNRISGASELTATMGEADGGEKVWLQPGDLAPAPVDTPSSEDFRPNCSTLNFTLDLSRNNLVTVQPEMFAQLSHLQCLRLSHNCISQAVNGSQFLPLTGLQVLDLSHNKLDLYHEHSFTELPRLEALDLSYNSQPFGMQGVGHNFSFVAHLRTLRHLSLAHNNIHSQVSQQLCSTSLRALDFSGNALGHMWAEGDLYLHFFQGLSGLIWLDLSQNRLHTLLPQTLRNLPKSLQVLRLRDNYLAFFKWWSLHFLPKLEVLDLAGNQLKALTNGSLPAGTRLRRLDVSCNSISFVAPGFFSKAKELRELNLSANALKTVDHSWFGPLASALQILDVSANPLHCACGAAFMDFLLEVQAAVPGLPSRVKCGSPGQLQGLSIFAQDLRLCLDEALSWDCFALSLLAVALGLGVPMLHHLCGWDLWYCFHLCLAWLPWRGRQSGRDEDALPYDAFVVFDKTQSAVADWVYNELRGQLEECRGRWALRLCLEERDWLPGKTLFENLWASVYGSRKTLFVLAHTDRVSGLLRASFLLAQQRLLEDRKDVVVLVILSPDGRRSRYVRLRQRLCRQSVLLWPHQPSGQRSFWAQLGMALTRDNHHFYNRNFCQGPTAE
Toll-like receptor 5, sequence (O60602 whole entry): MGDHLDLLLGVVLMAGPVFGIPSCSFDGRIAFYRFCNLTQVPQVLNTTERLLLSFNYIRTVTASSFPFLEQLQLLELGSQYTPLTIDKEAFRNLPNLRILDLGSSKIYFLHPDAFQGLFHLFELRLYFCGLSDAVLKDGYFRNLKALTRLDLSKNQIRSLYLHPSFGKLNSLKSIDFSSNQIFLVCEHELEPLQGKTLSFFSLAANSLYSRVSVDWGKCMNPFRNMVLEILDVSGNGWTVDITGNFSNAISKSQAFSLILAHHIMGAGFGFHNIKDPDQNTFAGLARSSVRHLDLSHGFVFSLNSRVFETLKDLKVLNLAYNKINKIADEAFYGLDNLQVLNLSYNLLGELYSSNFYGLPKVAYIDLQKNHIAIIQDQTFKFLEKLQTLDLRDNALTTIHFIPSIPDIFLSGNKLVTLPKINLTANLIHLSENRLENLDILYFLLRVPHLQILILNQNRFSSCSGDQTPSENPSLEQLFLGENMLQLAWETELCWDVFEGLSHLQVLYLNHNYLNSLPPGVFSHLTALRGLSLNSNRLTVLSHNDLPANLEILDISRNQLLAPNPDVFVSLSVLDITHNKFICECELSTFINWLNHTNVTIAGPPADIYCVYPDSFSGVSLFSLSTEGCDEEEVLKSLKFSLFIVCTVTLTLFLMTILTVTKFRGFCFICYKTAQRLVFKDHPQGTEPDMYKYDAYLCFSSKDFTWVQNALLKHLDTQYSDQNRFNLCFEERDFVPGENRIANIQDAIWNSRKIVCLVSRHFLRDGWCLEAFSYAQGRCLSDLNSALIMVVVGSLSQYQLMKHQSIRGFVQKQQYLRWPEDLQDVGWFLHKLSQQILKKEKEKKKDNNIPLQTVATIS

## O=[N+]([O-])c1ccc(COc2cc3c(cc2OCc2ccc([N+](=O)[O-])cc2)OC2(C=C3)CCOCC2)cc1
[1]
  Activity: Dose-dependent effect
HeLa [2]
  Activity: 39%
Toll-like receptor 8
  EC50: 13.4 µM
HeLa [3]
  Activity: 41%
Toll-like receptor 5
  EC50: > 100 µM
HeLa [4]
  Activity: 20%
HeLa [5]
  Activity: Dose-dependent effect
  IC50: 2.71 µM
[6]
  Activity: Dose-dependent effect
HeLa [7]
  Activity: 35%
HMEC
  IC50: > 100 µM
HeLa [8]
  Activity: Dose-dependent effect
HeLa [9]
  Activity: Dose-dependent effect
  IC50: 15.8 µM
